GASC1 inh: inhibitors of GASC-1 (KDM4C) histone demethylase, primary screen, biochemical, single concentration HTS. Lysine-specific demethylase 4C (Homo sapiens), Q9H3R0. inhibition, % at 12.5 µM. hit rate 0.15% among 96,000. GST-KDM4C 2-372, H3K9me3 peptide, LANCE TR-FRET;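 active = mean replicate inhibition above about 25%, with at least 55% of replicates also reaching it, limit read from the data, passing the limit was not always enough; inconclusive = only one of those two conditions met; inactive = neither condition met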
Target sequence (Q9H3R0 2-372 limits assumed): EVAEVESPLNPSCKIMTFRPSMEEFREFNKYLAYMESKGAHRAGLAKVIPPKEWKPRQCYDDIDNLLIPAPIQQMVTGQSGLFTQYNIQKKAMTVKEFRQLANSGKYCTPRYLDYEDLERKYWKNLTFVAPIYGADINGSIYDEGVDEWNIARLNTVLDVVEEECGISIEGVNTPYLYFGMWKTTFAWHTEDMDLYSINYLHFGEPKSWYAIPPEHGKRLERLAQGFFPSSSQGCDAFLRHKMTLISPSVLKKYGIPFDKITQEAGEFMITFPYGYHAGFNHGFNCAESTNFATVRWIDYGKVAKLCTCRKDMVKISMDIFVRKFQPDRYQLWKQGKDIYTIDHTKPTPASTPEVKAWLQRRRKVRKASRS
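Compound: one test concentration per compound; Material: GST-GASC-1 enzyme fragment 2-372; Amount: GASC-1 enzyme at 10 nM final in reaction; Also added: H3K9me3 peptide substrate, Fe(II), 2-oxoglutarate; Technique: LANCE TR-FRET; Times: 30 min demethylation and 1 h detection at room temperature.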
Pf Dd2 growth: P. falciparum Dd2 growth inhibitors, primary screen, SYBR Green fluorescence, single dose replicates. 72 h; hits give low values. activity change, % at 10 µM. hit rate 2.3% among 94,000. AID 1159554, 2015; in the data active = activity change below about -80%; inconclusive = no clear call, values can overlap the other calls
IDH1 R132H inh: inhibitors of IDH1 R132H reductase, primary screen, biochemical, plate reader, single point | inhibition, % at 10 µM | diaphorase/resazurin fluorescence, 60 min | hit rate 0.18% among 70,000; in the data active = inhibition above about 34%; inconclusive = no clear call, values can overlap the other calls; inactive = below about 11%;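 note: 0% = DMSO and 100% = no enzyme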
T cruzi growth-1: T. cruzi intracellular proliferation inhibitors, primary screen, cell-based, beta-gal Tulahuen parasites, NIH3T3 host, luminescence | hit rate 5.9% among 77,000 | T. cruzi beta-gal in NIH3T3, GalScreen luminescence, 90 h | inhibition, % at 8.34 µM;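 active = mean inhibition above about 93%, with at least 55% of replicates each passing it, limit read from the data, passing the limit was not always enough; inconclusive = only one of those two conditions holds; inactive = neither condition holds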
T cruzi growth-2: T. cruzi intracellular proliferation inhibitors, confirmation, cell-based, NIH3T3 host, beta-gal parasite, luminescence, cherry-pick | shares compounds with T cruzi growth-1 | T. cruzi beta-gal in NIH3T3, GalScreen luminescence, 90 h | inhibition, % at 8.35 µM | hit rate 72% among 5,600;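 active = mean replicate inhibition above about 95% and at least 55% of replicates individually reaching it, limit read from the data; inconclusive = only one of the two criteria is met; inactive = neither criterion is met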
T cruzi growth-3: inhibitors of intracellular T. cruzi replication, confirmation, NIH3T3 host cells, beta-gal parasites, cherry-pick, set 2. shares compounds with T cruzi growth-1. T. cruzi beta-gal in NIH3T3, GalScreen luminescence, 90 h. inhibition, % at 2.09 µM. hit rate 21% among 5,600. AID 651740, 2012;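 active = mean inhibition above about 95%, with at least 55% of replicates also reaching it, limit read from the data; inconclusive = meets just one of the two conditions; inactive = meets neither condition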;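 note: plate controls were neutral control median for no effect and positive control median for full effect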
NIH3T3 tox: cytotoxicity in mouse NIH/3T3 fibroblasts, confirmation, cytotoxicity control for T. cruzi proliferation inhibitor project, cell-based, cherry-pick, single point; shares compounds with T cruzi growth-1; NIH/3T3 viability, CellTiter-Glo ATP luminescence, 90 h; cytotoxicity (signal decrease), % at 8.35 µM; hit rate 14% among 5,600; AID 651742, 2012;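 active = mean signal decrease across replicates above about 35% based on untreated-well scatter, with enough replicates individually passing, limit read from the data; inconclusive = no rule stated though some were filed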;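 note: 0% = median of neutral control wells and 100% = median of positive control wells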
3T3 cytotox 2: NIH/3T3 fibroblast cytotoxicity, confirmation, cytotoxicity control, cell-based, cherry-pick, single point, set 2 | shares compounds with T cruzi growth-1 | NIH/3T3 viability, CellTiter-Glo ATP luminescence, 90 h | inhibition, % at 24.9 µM | hit rate 56% among 5,600;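 active = mean loss of cell viability signal at or above a set limit, and enough replicates individually reaching it; inconclusive = meets only the mean limit or only the replicate share; inactive = meets neither condition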;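 note: 0% = median of neutral control wells and 100% = median of positive control wells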
Starred values were filed as active, the others as inactive; ? = inconclusive; · = no result shown. The list is not random: actives were taken first. Their share in the collection is about 5.8%.

SMILES | GASC1 inh | Pf Dd2 growth | IDH1 R132H inh | T cruzi growth-1 | T cruzi growth-2 | T cruzi growth-3 | NIH3T3 tox | 3T3 cytotox 2
CCCC#Cc1ccc([C@H]2[C@@H](CO)N3CCCCN(Cc4ccncc4)C[C@@H]23)cc1 | 1 | -8 | · | 115* | 101* | 28 | ? | 71*
COc1ccccc1-c1ccc2n(c1=O)C[C@H]1[C@H](CO)[C@@H](C(=O)Nc3nccs3)N(CC3CC3)[C@@H]21 | 3 | -1 | · | ? | -1 | -28 | 3 | 11
C[C@@H]1CN([C@H](C)CO)S(=O)(=O)c2ccc(C#CC(C)(C)O)cc2O[C@H]1CN(C)Cc1ccncc1 | -1 | -13 | 16 | ? | 87 | 84 | 44* | 71*
OC[C@@H]1[C@H](c2ccc(-c3cccc(F)c3)cc2)[C@@H]2CN(CCC(F)(F)F)CCCCN12 | 0 | -11 | · | 91 | · | · | · | ·
COc1ccc(C#Cc2ccc3c(c2)[C@H]2[C@H](CCN2C(=O)C2CCC2)[C@H](CO)N3)cc1 | -5 | ? | · | · | · | · | · | ·
CC(=O)Nc1ccc2c(c1)C(=O)N(C)[C@@H]1CC[C@@H](CC(=O)NCc3ccccc3Cl)O[C@H]1CO2 | -1 | -12 | · | -23 | · | · | · | ·
Cc1ccc(S(=O)(=O)NCC[C@H]2CC[C@@H](NC(=O)CC3CC3)[C@H](CO)O2)cc1 | 1 | 13 | 0 | 9 | · | · | · | ·
CN1c2ccc(Br)cc2[C@H]2[C@H](CCN2S(=O)(=O)c2cccc(F)c2)[C@H]1CO | 0 | 30 | · | ? | 97* | 55 | -11 | 27
N#C[C@@H]1[C@@H](c2ccc(/C=C/c3ccccc3)cc2)[C@@H](CO)N1C(=O)C1CCCCC1 | 0 | -24 | · | 102* | ? | 58 | 5 | 26
O=C(CCN1CCCCC1)NCC[C@H]1CC[C@H](NC(=O)Cc2cccnc2)[C@@H](CO)O1 | 0 | 27 | 0 | -33 | · | · | · | ·
C[C@H]1CN([C@@H](C)CO)S(=O)(=O)c2ccc(C#CC(C)(C)O)cc2O[C@H]1CN(C)Cc1ccc(-c2ccccc2)cc1 | 0 | -65 | · | 124* | 96* | 113* | 114* | 105*
O=C(C[C@@H]1C=C[C@H](NS(=O)(=O)c2ccc(F)cc2)[C@H](CO)O1)NC1CCCCC1 | -1 | -10 | 0 | -18 | · | · | · | ·
C[C@@H]1CCCCO[C@@H](CN(C)C(=O)Nc2cccc3ccccc23)[C@H](C)CN([C@H](C)CO)C(=O)c2cc(NC(=O)Nc3ccccc3)ccc2O1 | -1 | -47 | · | 85 | · | · | · | ·
O=C([C@H]1N[C@H]2c3ccc(C4=CCCCC4)c(=O)n3C[C@H]2[C@@H]1CO)N1CCC(Cc2ccccc2)CC1 | -2 | · | · | 33 | · | · | · | ·
C[C@@H]1CN([C@@H](C)CO)C(=O)Cc2cc(NC(=O)c3ccncc3)ccc2O[C@@H]1CN(C)Cc1ccc(Oc2ccccc2)cc1 | 0 | -11 | · | 100 | · | · | · | ·
C[C@@H]1CCCCO[C@H](CN(C)Cc2ccc(C(F)(F)F)cc2)[C@H](C)CN([C@H](C)CO)C(=O)c2cc(NC(=O)c3ccncc3)ccc2O1 | -1 | -30 | · | 109* | 106* | 50 | 19 | 73*
C[C@@H]1CN([C@@H](C)CO)C(=O)c2cc(NS(C)(=O)=O)ccc2O[C@@H](C)CCCCO[C@H]1CN(C)S(=O)(=O)c1cn(C)cn1 | 0 | 32 | 0 | 107* | 99* | 37 | 8 | 8
C[C@H](CO)N1C[C@H](C)[C@@H](CN(C)C(=O)Nc2ccc(F)cc2)OCCCC[C@H](C)Oc2ccc(NC(=O)Nc3cccc4ccccc34)cc2C1=O | 12 | -32 | 3 | 105* | 107* | 55 | 9 | ?
CC(=O)N1[C@@H](CO)[C@@H](c2ccccc2)C12CN(Cc1cc(F)ccc1F)C2 | 1 | 5 | · | · | · | · | · | ·
C[C@@H]1CCCCO[C@H](CN(C)Cc2ccc(C(F)(F)F)cc2)[C@H](C)CN([C@H](C)CO)C(=O)c2cc(NC(=O)Nc3ccccc3)ccc2O1 | -1 | -74 | 1 | ? | 96* | 120* | -12 | -7
C[C@@H]1CCCCO[C@@H](CN(C)S(=O)(=O)c2ccccc2)[C@@H](C)CN([C@@H](C)CO)C(=O)c2cc(NC(=O)Nc3ccc(C(F)(F)F)cc3)ccc2O1 | 1 | -59 | · | 105* | 103* | 106* | 37* | 63*
O=C(Nc1ccc(F)cc1)N1CCCCN2[C@@H](CO)[C@@H](c3ccc(C#Cc4ccccn4)cc3)[C@@H]2C1 | -1 | -51 | · | 110* | 103* | 97* | 16 | 35*
CO[C@H]1CN(C)C(=O)c2ccc(NC(=O)Nc3ccc(Cl)cc3)cc2OC[C@@H](C)NC[C@@H]1C | 1 | · | 0 | -71 | · | · | · | ·
C[C@@H]1CN([C@H](C)CO)C(=O)c2cc(N(C)C)ccc2O[C@@H]1CN(C)Cc1ccc(C(=O)Nc2ccccc2N)cc1 | · | -70 | · | 103* | 90 | 81 | 74* | 94*
Cc1cc(C(=O)Nc2cccc3c2O[C@H](CN(C)Cc2ccc(C(=O)Nc4ccccc4N)cc2)[C@@H](C)CN([C@@H](C)CO)C3=O)n(C)n1 | -3 | -87* | · | 106* | 106* | 86 | 10 | 23
SMILES | GASC1 inh | Pf Dd2 growth | IDH1 R132H inh | T cruzi growth-1 | T cruzi growth-2 | T cruzi growth-3 | NIH3T3 tox | 3T3 cytotox 2
COc1ccc(CN(C)C[C@@H]2Oc3ccc(NS(=O)(=O)c4ccc(F)cc4)cc3C(=O)N([C@H](C)CO)C[C@H]2C)cc1 | 5 | 1 | · | -12 | · | · | · | ·
O=C(C1CCOCC1)N1C[C@@H]2[C@H](c3ccccc31)[C@H](CO)N2C(=O)Cc1ccccc1 | -3 | 19 | · | 8 | · | · | · | ·
COC(=O)[C@@H]1[C@@H](CO)[C@@H]2Cn3c(ccc(C4=CCCCC4)c3=O)[C@@H]2N1CCC(F)(F)F | 4 | · | · | 18 | · | · | · | ·
COCC#Cc1ccc2c(c1)O[C@H](CN(C)C(=O)C1CCC1)[C@@H](C)CN([C@@H](C)CO)S2(=O)=O | -2 | -21 | 0 | 51 | · | · | · | ·
COc1ccc(C#Cc2cccc(-c3nc(C(=O)O)cc4c3[C@H](CCO)N(S(=O)C(C)(C)C)C4)c2)cc1OC (stereo partly specified) | 13 | · | · | 60 | · | · | · | ·
CN1c2ccc(C#Cc3cccnc3)cc2[C@@H]2[C@@H](CCN2C(=O)C2CCCC2)[C@H]1CO | 6 | -66 | · | · | · | · | · | ·
